WT yeast gro inh: growth inhibition of WT yeast, mitochondrial fusion screen; mitochondrial fusion phenotypic screen, WT strain; inhibition, % at 10 µM; 190,000 tested, 2.1% active; AID 1362; in the data active means inhibition above about 58%; tested in S. cerevisiae
TNAP act hi DEA: activators of human TNAP at high phosphate acceptor concentration; purified TNAP, CDP-star luminescence, 1 M DEA, 30 min; hits give high values; 0 = EDTA background, 1 = DMSO-only activity; activation factor at 20 µM; 200,000 tested, under 10 active;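 active means activation factor at least 2 at 20 µM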
Target sequence (P05186 whole entry, looked up): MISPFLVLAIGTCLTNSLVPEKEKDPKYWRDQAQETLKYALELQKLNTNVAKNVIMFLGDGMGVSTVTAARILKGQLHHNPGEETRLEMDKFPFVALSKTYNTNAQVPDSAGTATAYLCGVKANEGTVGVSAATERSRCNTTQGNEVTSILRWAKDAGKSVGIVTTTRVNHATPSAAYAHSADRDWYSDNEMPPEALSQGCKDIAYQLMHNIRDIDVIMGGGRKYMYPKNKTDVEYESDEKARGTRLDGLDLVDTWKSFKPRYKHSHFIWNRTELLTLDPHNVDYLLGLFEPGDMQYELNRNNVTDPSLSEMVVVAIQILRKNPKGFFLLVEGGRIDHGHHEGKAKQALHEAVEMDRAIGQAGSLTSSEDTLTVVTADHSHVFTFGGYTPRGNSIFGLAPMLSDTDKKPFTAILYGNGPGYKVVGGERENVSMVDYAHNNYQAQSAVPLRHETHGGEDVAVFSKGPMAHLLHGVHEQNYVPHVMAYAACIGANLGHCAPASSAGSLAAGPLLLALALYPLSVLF
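Measured by: Luminescent substrate turnover signal | Test system: Human TNAP | Input: TNAP 1/800 final | Dosing: 20 µM single point | Schedule: 30 min, room temperature | Controls: EDTA wells as negative control, DMSO wells as positive control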
TNAP inh hi DEA: TNAP (human) inhibition, high acceptor; purified TNAP, CDP-star luminescence, 1 M DEA; inhibition, % at 20 µM; 200,000 tested, 0.03% active; AID 1135;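 active means over 50% inhibition of tissue-nonspecific alkaline phosphatase at 20 µM in the single-dose screen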
Arbovirus inh: blocks arbovirus infection | arbovirus infection cell-based antiviral screen | inhibition, % at 10 µM | 200,000 tested, 0.37% active; in the data active means inhibition above about 30%
TNAP inh no acc: TNAP (human) inhibition, acceptor-free conditions; AID 1012; P05186; purified TNAP, CDP-star luminescence, 30 min; inhibition, % at 20 µM; 200,000 tested, 0.26% active;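 active means tissue-nonspecific alkaline phosphatase inhibition above about 50% at 20 µM in the single-dose screen, limit read from the data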
Of the large screens only hits and unclear results are named; the others gave an inactive call. Only some compounds are listed: those with a hit (about 2.6% of all), similar ones and a draw of the others.

Cc1ccccc1Nc1cc2ccccc2c(=O)[nH]1	WT yeast gro inh 66
Nc1c(-c2ccccc2)cnn1-c1ccc(C(=O)O)cc1	none
CN(C)CCCN1c2ccccc2Sc2ccc(C(F)(F)F)cc21	WT yeast gro inh 95.3
O=[N+]([O-])c1ccc(/C=N/Nc2nc(N3CCCCC3)nc(N3CCCCC3)n2)o1	WT yeast gro inh 70
CCOC(=O)Cn1c(=O)c2c(nc3n2CCCCN3c2ccc(C)cc2)n(C)c1=O	none
Cn1c(N=Nc2ccccc2)nc2ccccc21	WT yeast gro inh 86
Cc1ccc(-c2c(C(=O)NCc3ccc(F)cc3)oc(=O)c3ccccc23)cc1	WT yeast gro inh 62
O=C(O)CN(c1ccc2c(c1)OCCO2)S(=O)(=O)c1ccccc1	none
S=C(NCCSCc1ccccc1Cl)Nc1ccccc1	WT yeast gro inh 67
Cc1ccc(SCC(=O)O/N=C(\N)c2cccc([N+](=O)[O-])c2)cc1	WT yeast gro inh 59
C=CCOC(=O)C1=C[C@@H](c2coc3ccccc3c2=O)C[C@@H](OCc2ccc(CO)cc2)O1	WT yeast gro inh 68
O=C1CC(N(CCc2ccccc2)C(=S)Nc2ccccc2)C(=O)N1c1ccccc1 (stereo not given)	WT yeast gro inh 71
Cc1cc(C)cc(N(CC(=O)N2CCn3c2nc2ccccc23)S(=O)(=O)c2c(C)noc2C)c1	none
O=C(Cn1cnc2ccccc2c1=O)N1CCN(Cc2ccccc2)CC1	none
C(=N\Nc1nc(N2CCCCC2)nc(N2CCCCC2)n1)/c1c[nH]c2ccccc12	WT yeast gro inh 63
CN(C)CCCN(C(=O)COc1ccccc1)c1nc2ccc(F)cc2s1	none
CC(C)Oc1ccc(C(=O)Nc2cccc3cccnc23)cc1	WT yeast gro inh 59
COc1ccc(CCNC(=O)c2ccc(Cl)c(S(=O)(=O)N(C)c3ccccc3)c2)cc1	none
Cc1ccc(CCSc2ccc(C(C)C)cc2)cn1	WT yeast gro inh 74
Cc1onc(-c2ccccc2)c1C(=O)Nc1sc2c(c1C(N)=O)CCC2	none
COc1ccc(CN(C)C2c3ccccc3-c3ccccc32)cc1	WT yeast gro inh 69
Clc1ccc(-c2nc3cnccn3c2NC2CCCC2)cc1	WT yeast gro inh 68
Cc1cccc(C)c1N1CCN(c2ccc3nnc(C(F)(F)F)n3n2)CC1	WT yeast gro inh 78
CC[n+]1ccccc1/C=C/c1ccc(N(C)C)cc1	none
O=C(Cc1c(O)c2ccccc2[nH]c1=O)NCc1ccccc1F	WT yeast gro inh 60.0
CCCCCn1c(CN2CCN(c3cc(Cl)ccc3C)CC2)nc2c1c(=O)[nH]c(=O)n2C	WT yeast gro inh 65
O=C1CN(C(=O)COC(=O)/C=C/c2ccc(S(=O)(=O)N3CCOCC3)cc2)c2ccccc2N1	none
COc1ccccc1NC(=O)CN1CCN(CC(=O)Nc2ccc(Cl)c(C(F)(F)F)c2)CC1	none
O=c1c2ccccc2nc(SCc2ccc([N+](=O)[O-])cc2)n1-c1ccccc1	none
FC(F)(F)c1nnc2ccc(N3CCOCC3)nn12	none
COc1ccc(-c2csc(Nc3ncccc3C)n2)cc1	WT yeast gro inh 75.7
OCCNCc1cc(Br)ccc1OCc1ccc(Cl)cc1Cl	WT yeast gro inh 58
COC(Cc1n[nH]c(=S)n1-c1ccc(Cl)cc1)OC	none
Cc1ccc(CN2C(=O)CNC2=S)cc1	none
COc1ccc(OC)c(S(=O)(=O)Nc2ccc(Oc3ccccc3)cc2)c1	WT yeast gro inh 63
COc1ccc(C2CC(c3cccs3)=NN2C(=O)c2ccc(Br)o2)cc1 (stereo not given)	WT yeast gro inh 64
CCOP(=O)(OCC)c1nc(/C=C/c2ccccc2)oc1NCc1ccc(OC)cc1	none
O=C(NCc1ccc2c(c1)OCO2)C(=O)Nc1ccccc1	none
O=C(Nc1cccc(C(F)(F)F)c1)N1CCN(C(=O)Nc2cccc(C(F)(F)F)c2)CC1	none
CCOC(=O)c1cnc2sc3c(n2c1=O)CCCC3	none
Cc1cc2ccccc2cc1CN1CCOCC1	none
CCCn1c(NCc2cc(C)ccc2O)nc2ccccc21	Arbovirus inh 36
CC(C)c1ccc(N(CC(=O)NCCSC(C)(C)C)S(C)(=O)=O)cc1	none

From PubChem
